CAL PDZ FP-1 – inhibitors of human CAL PDZ peptide binding. inhibition, % at 20 µM. 330,000 tested, 0.02% active. Q9HD26. purified CAL PDZ, TMR-peptide fluorescence polarization, 1 h;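 active means highest replicate inhibition of at least 40%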;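 further: plate controls were DMSO neutral control wells for no effect and unlabeled competitor peptide control wells for full effect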
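Control set: unlabelled peptide and DMSO controls / Material: purified CerCALP PDZ construct / Timing: 1 h incubation at room temperature before polarization reading / Doses: 20 µM, one dose / Detection: fluorescence polarization (mP)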
ARNT TACC3 PPI – disruptors of human ARNT/TACC3 interaction; Q9Y6A5; AlphaScreen His-ARNT PAS-B/GST-TACC3 binding, luminescence; TACC3 fragment carries E629A point mutation; inhibition, % at 9.99 µM; 390,000 tested, 0.66% active; AID 623870;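 active means mean inhibition of replicates at least 50% and at least half of replicates each reaching 50%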;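 further: 0% = complete ARNT plus TACC3 wells and 100% = ARNT alone without TACC3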
Tn6 DDE FP – inhibitors of Tn6 peptide binding to human fibrin DD(E) | P02675 | Fibrin DD(E) TRITC-Tn6 fluorescence polarization displacement | inhibition, % at 8.3 µM | 370,000 tested, 0.21% active;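 active means inhibition above a per-campaign cutoff: mean of compounds within control limits plus 3 SD, cut at about 15% in these data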;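 further: 0% = median of all compound wells on the plate and 100% = blocking peptide control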
DDE Tn7 FP inh – DD(E)-Tn7 binding inhibition, primary FP screen; P02675; AID 720508; FP displacement of FITC-Tn7 peptide from fibrin DD(E); 0% = median of compound wells per plate; inhibition, % at 8.3 µM; 370,000 tested, 0.13% active;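 active means inhibition above the mean of compounds falling within the control limits plus 3 SD of them, cut at about 14% in these data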;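 further: 0% = plate median of compound wells and 100% = 10 µM Aha-Tn7 peptide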
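Assay system: Human fibrin DD(E) protein | Medium: Tris buffer with calcium and detergent, pH 7.8 | Reagent: 0.1 µM fluorescent Tn7 | Compound dosing: Single point at 8.3 µM | Times: 10 min preincubation, 3 h with tracer, room temperature | Detection: Fluorescence polarization of the labelled Tn7 tracer | Controls: Aha-Tn7 high control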
GRK2 inh – blocks RNA aptamer binding to human GRK2; P25098; bead flow cytometry, FAM-aptamer displacement from GRK2; inhibition of aptamer binding, % at 10 µM; 330,000 tested, 0.59% active; AID 488847;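 active means inhibition of aptamer binding above 40%, roughly 3 SD of noise, on plates passing a quality check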;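 further: median bead fluorescence of bound FAM aptamer so fluorescent compounds give negative values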
Target sequence (P25098 whole entry, looked up): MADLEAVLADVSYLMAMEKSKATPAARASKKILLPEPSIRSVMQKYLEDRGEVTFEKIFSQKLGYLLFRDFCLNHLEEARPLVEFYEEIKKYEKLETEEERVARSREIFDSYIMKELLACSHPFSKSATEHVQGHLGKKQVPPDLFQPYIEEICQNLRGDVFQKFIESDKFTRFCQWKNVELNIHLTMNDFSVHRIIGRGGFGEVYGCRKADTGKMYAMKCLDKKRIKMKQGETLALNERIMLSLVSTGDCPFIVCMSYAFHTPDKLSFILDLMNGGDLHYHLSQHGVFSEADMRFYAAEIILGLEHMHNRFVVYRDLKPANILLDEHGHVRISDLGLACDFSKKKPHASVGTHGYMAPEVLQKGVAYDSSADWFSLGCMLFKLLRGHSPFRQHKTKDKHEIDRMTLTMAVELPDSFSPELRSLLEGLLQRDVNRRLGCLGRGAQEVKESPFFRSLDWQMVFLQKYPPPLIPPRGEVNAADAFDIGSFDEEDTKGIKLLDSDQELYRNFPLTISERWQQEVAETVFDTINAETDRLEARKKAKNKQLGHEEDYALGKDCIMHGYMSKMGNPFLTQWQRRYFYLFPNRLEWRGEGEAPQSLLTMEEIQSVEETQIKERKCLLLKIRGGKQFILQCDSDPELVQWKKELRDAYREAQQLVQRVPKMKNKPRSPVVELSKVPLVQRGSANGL
CAL PDZ FP-2 – inhibitors of human CAL PDZ peptide binding. Q9HD26. purified CAL PDZ, TMR-peptide fluorescence polarization, 1 h. inhibition, % at 24.9 µM. 300,000 tested, 0.92% active;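 active means mean inhibition of at least 30% with at least half of replicates also reaching 30%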;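 further: 0% = DMSO neutral control and 100% = excess unlabeled competitor peptide PRC23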
Starred values were filed as active, the others as inactive; · = not tested or not shown. This is a sample that favours compounds with a hit; in the whole collection about 1.8% have one here.

SMILES | CAL PDZ FP-1 | ARNT TACC3 PPI | Tn6 DDE FP | DDE Tn7 FP inh | GRK2 inh | CAL PDZ FP-2
COc1cccc(/C=N/NC(=O)C(C)n2nc(C)c([N+](=O)[O-])c2C)c1O (stereo not given) | -1 | 88* | 3 | -1 | 0 | -2
CC(C)Cc1nc2oc3c(N4CCN(CCO)CC4)ncnc3c2c2c1CCCC2 | -10 | 5 | 8 | 5 | 45* | -11
CC(=O)CSc1nc2c(c(=O)[nH]c(=O)n2C)n1Cc1cccc(Br)c1 | -1 | -2 | -3 | -1 | 3 | 57*
CCCCn1c(N)c(N(CCOC)C(=O)c2ccc(Cl)c(S(=O)(=O)N3CCCCC3)c2)c(=O)[nH]c1=O | -2 | -8 | -4 | 5 | 2 | 9
CCN(CC)C(=O)CN1C(=O)c2cccc3cccc1c23 | · | -13 | 3 | 0 | 5 | 37*
Cc1cc(F)ccc1NC(=O)CCc1c(C)nn(-c2ccc(N3CCCCC3)nn2)c1C | -2 | 1 | -5 | 1 | 3 | 80*
O=C(NCCN1CCOCC1)c1ccc(CS(=O)(=O)c2c(Cl)cccc2Cl)o1 | -1 | · | -2 | 6 | 2 | 32*
CC1CN(C(=O)COC(=O)c2cccc(S(=O)(=O)N3CCc4ccccc43)c2)CC(C)O1 (stereo not given) | 19 | 0 | -5 | -4 | 2 | 59*
O=C(C[C@@H]1CC[C@@H](NC(=O)Nc2ccc3c(c2)OCO3)[C@@H](CO)O1)NCc1ccccc1 | · | -47 | · | · | · | ·
COc1ccccc1S(=O)(=O)N1CC[C@H]2[C@@H](CO)N(C)c3ccc(-c4ccc(C#N)cc4)cc3[C@H]21 | · | 39 | · | · | · | ·
O=C(O)CC(CC(=O)Nc1ccc(Oc2ccccc2)cc1)c1ccccc1 (stereo not given) | -1 | -7 | -5 | -4 | 0 | -2
Cc1cccc(C)c1NC(=O)c1ccc([N+](=O)[O-])s1 | -2 | 5 | -1 | 2 | 0 | -7
C[C@@H]1CN([C@H](C)CO)S(=O)(=O)c2ccc(C#CCN(C)C)cc2O[C@@H]1CN(C)CC1CC1 | · | 1 | · | · | · | ·
CCOc1ccc(NC(=O)c2c(NC(=O)CNCCN3CCOCC3)sc3c2CCC3)cc1 | -3 | 64* | 5 | 0 | 0 | -2
CC(C)NC(=O)N1[C@@H]2c3ccc(-c4ccccc4F)c(=O)n3C[C@@H]2[C@@H](CO)[C@@H]1C(=O)NC1CCC1 | · | 0 | · | · | · | ·
N#CCC(=O)N/N=C/c1ccc(N2N=C(c3ccccc3)CC2c2ccccc2)cc1 (stereo not given) | -1 | -23 | -10 | 1 | 67* | -1
O=C(NC1=C(Nc2ccc(Cl)cc2)C(=O)c2ccccc2C1=O)c1ccccc1 | 1 | 51* | 0 | 1 | 3 | -1
Cn1ncc2c(NCc3cccc(C(F)(F)F)c3)c(C(=O)O)cnc21 | · | · | 2 | 3 | 55* | ·
COc1ccccc1-c1cnc2c(c1)C(=O)N([C@H](C)CO)C[C@H](C)[C@@H](CN(C)Cc1cncnc1)O2 | · | -4 | · | · | · | ·
C[C@@H]1CN([C@H](C)CO)C(=O)Cc2cc(N(C)C)ccc2O[C@H]1CN(C)C(=O)Nc1ccc2c(c1)OCO2 | · | 6 | · | · | · | ·
O=C(COC(=O)c1ccc([N+](=O)[O-])s1)Nc1ncc(C(F)(F)F)cc1Cl | 1 | 1 | 4 | -8 | 0 | 71*
O=C(NN1CCOCC1)c1cc(-c2ccc(Br)cc2)nc2ccccc12 | 0 | -6 | 2 | 1 | 0 | 59*
COc1cc(C=c2c3ccccc3n3c2cc(-c2ccccc2)[n+]3C)cc(OC)c1OC | 3 | 26 | 17* | 3 | · | -5
Cc1ccc(NC(=O)Cc2ccccc2)cc1S(=O)(=O)N1CCOCC1 | 0 | -4 | 5 | 1 | 2 | 30*
C[C@@H]1CN([C@@H](C)CO)C(=O)c2cccc(NC(=O)Nc3ccc(F)cc3)c2O[C@@H]1CN(C)Cc1ccc2c(c1)OCO2 | · | -2 | · | · | · | ·
SMILES | CAL PDZ FP-1 | ARNT TACC3 PPI | Tn6 DDE FP | DDE Tn7 FP inh | GRK2 inh | CAL PDZ FP-2
COc1ccc(OC)c(-n2c(-c3ccccc3)n[nH]c2=S)c1 | 1 | -24 | -1 | 6 | 2 | 37*
COc1ccc(C(=O)NCc2nnc(SCC(=O)NCc3ccco3)o2)cc1 | -1 | 5 | -2 | 1 | 1 | 88*
COc1ccc(/C=N/NC(=O)c2cc[n+]([O-])cc2)cc1O | -1 | 72* | 1 | -5 | 2 | ·
COCC(=O)Nc1ccc2c(c1)C(=O)N(C)C[C@H](OC)[C@@H](C)CN(Cc1ccccc1F)[C@@H](C)CO2 | · | -7 | · | · | · | ·
CC(=O)[C@@]1(O)Cc2c(O)c3c(c(O)c2[C@H](O[C@H]2C[C@H](N)[C@H](O)[C@H](C)O2)C1)C(=O)c1ccccc1C3=O | · | · | 198* | 51* | · | ·
CCOc1cc2nc(-c3ccc(OC)c(OC)c3)nc(NCCCN3CCOCC3)c2cc1OC | -7 | 55* | -6 | -7 | 0 | -2
C[C@@H]1CN([C@H](C)CO)C(=O)c2cc(NS(C)(=O)=O)ccc2O[C@@H]1CN(C)CC1CC1 | · | -2 | · | · | · | ·
Cc1sc2ncn(CC(=O)NCc3ccco3)c(=O)c2c1-c1ccc(F)cc1 | -3 | 2 | -8 | -9 | 1 | -11
O=C(N[C@H]1CC[C@@H](CCn2cc(C3(O)CCCC3)nn2)O[C@@H]1CO)C1CCCC1 | · | -19 | · | · | · | ·
Cc1noc(C)c1S(=O)(=O)Nc1ccc2c(c1)C(=O)N([C@@H](C)CO)C[C@@H](C)[C@H](CN(C)Cc1ccccc1)OCCCC[C@@H](C)O2 | · | 12 | · | · | · | ·
CN(C(=O)COC(=O)c1ccc(Cl)cc1N)C1CCCCC1 | 0 | 2 | 0 | 3 | 0 | 34*
COc1ccc(NC(=O)c2cc(C3CCCCN3S(=O)(=O)c3cn(C)cn3)on2)c(C)c1 (stereo not given) | · | · | -3 | 3 | · | ·
CCOC(=O)c1ccc(NC(=S)NNC(=O)c2cc(-c3cccnc3)nc3ccccc23)cc1 | -2 | 10 | -7 | -8 | 3 | 49*
Cc1ccc(NC(=O)[C@@H]2CCCN2S(=O)(=O)c2cccc3cccnc23)c(C)c1 | · | · | 6 | -4 | · | ·
CC(=O)c1c(C)[nH]c(C(=O)OCC(=O)N2CCc3ccccc3C2)c1C | -1 | -1 | -3 | 4 | 2 | -3
Cc1c(NC(=O)CSc2ccccc2C(=O)Nc2cccnc2)c(=O)n(-c2ccccc2)n1C | -2 | -3 | 6 | -9 | 0 | 83*
COc1ccc(/C=C(\C#N)C(=O)NCCc2ccccc2)cc1OCc1ccccc1 | -4 | -10 | -2 | 1 | 0 | 4
COc1cccc(NC(=O)CN(C)C(=O)Cc2n[nH]c(=O)c3ccccc23)c1 | 0 | 8 | 1 | 1 | 0 | ·
CCOc1ccccc1CN1C(=O)NC2(CCCCCC2)C1=O | 0 | -1 | -8 | 2 | 0 | -1
CC(C)NC(=O)Nc1ccc2c(c1)CC(=O)N([C@@H](C)CO)C[C@H](C)[C@H](CN(C)C(=O)Nc1ccc(C(F)(F)F)cc1)O2 | · | 2 | · | · | · | ·

Assay outcomes deposited in PubChem BioAssay by several laboratories.
